Measurements: article PMC5884119 (Journal of medicinal chemistry, 2017)
≈ marks a conversion by molar mass, not a printed value.

Assays:
[1] = test system: panel of Gram-positive and Gram-negative bacteria; test: Antimicrobial activity against the whole panel; format: cell-based; conditions: for antimicrobial activity against the tested strains (in words): statement in text over the panel of strains; for MIC: read-out: MICs across the tested strains
[2] = test system: P. aeruginosa (ATCC 27853); test: MIC against P. aeruginosa; format: cell-based, Pseudomonas aeruginosa
Hemolytic activity = format: cell-based
[3] = test system: MRSA-induced lung inflammation; test: Rat MRSA pneumonia model, lung pathology; format: in vivo
In short: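 Rats (n = 6 per group) inoculated intratracheally with 100 µL MRSA suspension. After 24 h (day 0), test compound 10 mg/kg given by intravenous tail-vein injection. Lung bacterial counts taken on days 3 and 5. Lung inflammation assessed by hematoxylin and eosin staining of lung tissue.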

E. coli [4] = test: Time-kill study, E. coli; format: cell-based, Escherichia coli
[5] = test system: ovarian cancer cells (C13); test: Cytotoxicity toward ovarian cancer cells; format: cell-based
MRSA [6] = test: Time-kill study, MRSA; format: cell-based, Staphylococcus aureus
MRSA [7] = test: Fluorescence microscopy; format: cell-based, Staphylococcus aureus
E. coli [8] = test: Fluorescence microscopy; format: cell-based, Escherichia coli
In short: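 Test compound at 5 µg/mL applied to E. coli for 2 h, with untreated cells as controls. Cells stained with DAPI or with propidium iodide, a membrane-impermeant DNA intercalator that fluoresces red only when membranes are disrupted. Membrane damage assessed by fluorescence microscopy.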

MRSA [9] = test: Drug resistance study; format: cell-based, Staphylococcus aureus; conditions: incubated at half of MIC overnight, after 14 passages
Pseudomonas aeruginosa = conditions: cited from earlier work
[10] = even at 100 µg/mL, same experiment (Figure S2)

CCCCCCCCCC(=O)N[C@@H](CCCCN)CN1CC(=O)N(CC)C1=O [Compound 1, (S)-N-(6-Amino-1-(3-ethyl-2,4-dioxoimidazolidin-1-yl)hexan-2-yl)decanamide]
antimicrobial activity against the tested strains (in words) [1]: did not exhibit any activity

CCCCCCCCCCCCCCCC(=O)N[C@@H](CCCCN)CN1CC(=O)N(CC)C1=O [Compound 4, (S)-N-(6-Amino-1-(3-ethyl-2,4-dioxoimidazolidin-1-yl)hexan-2-yl)palmitamide]
activity toward P. aeruginosa (in words) [2]: abolished

CCCCCCCCCC(=O)N[C@@H](CCCCN)CN1CC(=O)N(CCCC)C1=O [Compound 5, (S)-N-(6-Amino-1-(3-butyl-2,4-dioxoimidazolidin-1-yl)hexan-2-yl)decanamide]
antimicrobial activity against the tested strains (in words) [1]: does not have any antimicrobial activity

CCCCCCCCCC(=O)N[C@@H](CCCCN)CN1CC(=O)N(C2CCCCC2)C1=O [Compound 9, (S)-N-(6-Amino-1-(3-cyclohexyl-2,4-dioxoimidazolidin-1-yl)-hexan-2-yl)decanamide]
antimicrobial activity against the tested strains (in words) [1]: starts to show activity toward a few bacterial strains

CCCCCCCCCC(=O)N[C@@H](CCCCN)CN1CC(=O)N(C23CC4CC(CC(C4)C2)C3)C1=O [Compound 13, N-((S)-1-(3-((3R,5R,7R)-Adamantan-1-yl)-2,4-dioxoimidazolidin-1-yl)-6-aminohexan-2-yl)decanamide]
HC50 (Hemolytic activity): 125 µg/mL
antimicrobial activity against the tested strains (in words) [1]: decent activity across the panel of bacteria

CCCCCCCCCCCC(=O)N[C@@H](CCCCN)CN1CC(=O)N(c2cccc(Cl)c2)C1=O [Compound 22, (S)-N-(6-Amino-1-(3-(3-chlorophenyl)-2,4-dioxoimidazolidin-1-yl)hexan-2-yl)dodecanamide]
lung inflammation (H&E staining) ([3]; day 3): only mild inflammation was observed
lung inflammation (H&E staining) ([3]; day 5): virtually matched normal conditions
time to complete eradication (E. coli [4]; 4.0 µg/mL (4× MIC)): 60 min
time to complete eradication (E. coli [4]; 25 µg/mL): 30 min
time to complete eradication (E. coli [4]; 50 µg/mL): 30 min
IC50 [5]: 90 µg/mL (≈ 177 µM)
time to complete eradication (MRSA [6]; 2.0 µg/mL (4× MIC)): 60 min
time to complete eradication (MRSA [6]; 25 µg/mL): 10 min
membrane damage (DAPI and PI staining) (MRSA [7]; MRSA, 5 µg/mL, 2 h): damaged
MIC [1]: < 1 µg/mL
membrane damage (DAPI and PI staining) (E. coli [8]; E. coli, 5 µg/mL, 2 h): damaged
MIC after serial passage (resistance development) (MRSA [9]): remained virtually unchanged

CCCCCCCCCCCC(=O)N[C@@H](Cc1ccccc1)CN1CC(=O)N(c2cccc(Cl)c2)C1=O [Compound 25, (S)-N-(1-(3-(3-Chlorophenyl)-2,4-dioxoimidazolidin-1-yl)-3-phenylpropan-2-yl)dodecanamide]
antimicrobial activity against the tested strains (in words) [1]: failed to show any antimicrobial activity

O=C1CN(/N=C/c2ccc([N+](=O)[O-])o2)C(=O)N1 [Compound 26, nitrofurantoin, reference compound]
activity toward P. aeruginosa (in words) [2]: failed to show any activity
membrane-disruption activity (MRSA [7]; [10]): did not show any membrane-disruption activity
MIC [1]: 6.25 to 25 µg/mL (≈ 26.2 to 105 µM)
membrane-disruption activity (E. coli [8]; [10]): did not show any membrane-disruption activity
not active up to (concentration) (Pseudomonas aeruginosa): > 100 µg/mL

CN[C@H](CC(C)C)C(=O)N[C@H]1C(=O)N[C@@H](CC(N)=O)C(=O)N[C@H]2C(=O)N[C@H]3C(=O)N[C@H](C(=O)N[C@H](C(=O)O)c4cc(O)cc(O)c4-c4cc3ccc4O)[C@H](O)c3ccc(c(Cl)c3)Oc3cc2cc(c3O[C@@H]2O[C@H](CO)[C@@H](O)[C@H](O)[C@H]2O[C@H]2C[C@](C)(N)[C@H](O)[C@H](C)O2)Oc2ccc(cc2Cl)[C@H]1O [vancomycin, reference compound]
lung inflammation (H&E staining) ([3]; day not given): some alleviation of this condition
